Sampled rows, rich in hits. Any-hit rate of the full collection: about 4.8%.
WT yeast gro inh: growth inhibition of WT yeast, mitochondrial fusion screen | mitochondrial fusion phenotypic screen, WT strain | inhibition, % at 10 µM | hit rate 2.1% among 190,000 | AID 1362; in the data active = inhibition above about 58%; tested in S. cerevisiae
Beta apoptosis: blocks beta cell apoptosis. INS-1E cytokine-induced death, ATP luminescence, 48 h; percent of positive-control rescue, neutral wells zero. protection from apoptosis, % (no concentration beside the values). hit rate 0.8% among 300,000. AID 435005;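 active = Every replicate reaches about 75%, or at least half do and their mean reaches it too, limit read from the data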;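 note: 0% = cytokine-treated negative control wells and 100% = positive control rescue; higher means more ATP so stronger rescue from cytokine killing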
Efflux pump mplx: inhibitors of Candida antifungal efflux pumps expressed in yeast; AID 485275; hit rate 0.44% among 330,000; S. cerevisiae Candida pump triplex, Nile Red efflux; inhibition, % at 10 µM;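 active = plate passing quality check with inhibition over a set limit, or well fluorescence over plate mean plus 4 SD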;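 note: Nile Red retained in pooled yeast measured as flow cytometry median fluorescence; 0% = buffer negative control and 100% = Enniatin B positive control; higher means more Nile Red kept so more efflux inhibition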
Mot1-301 SUMO: inhibitors of SUMOylation pathway: yeast Mot1-301 growth rescue. S. cerevisiae Mot1-301 growth rescue, ATP luminescence, 38.5C; percent above DMSO median, 100 means doubled. growth rescue, % at 18.8 µM. hit rate 1% among 320,000. AID 2716;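 active = every valid replicate shows activation above 250% relative to neutral control wells; inactive = the rest, any valid replicate at or below 250%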;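 note: OY570 slx delta 5 strain wells were the positive control but not used for scaling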
CSC inhib: cancer stem cell inhibition | cancer stem cell-like cells viability, luminescence | inhibition, % at 7.5 µM | hit rate 1.1% among 300,000 | AID 2717; in the data active = inhibition above about 75%; tested in HMLE shEcad cells
T cruzi repl: blocks replication of Trypanosoma cruzi. T. cruzi beta-gal in NIH3T3, luminescence, 90 h. inhibition, % (concentration not given with the values). hit rate 1.4% among 300,000. AID 1885;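 active = mean inhibition across valid replicates above about 55%, limit read from the data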;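 note: signal also drops with host cell toxicity which is not excluded here; 0% = plate median of DMSO wells and 100% = zero luminescence signal; higher percent means less beta-gal luminescence so fewer parasites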
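Material: NIH/3T3 host cells with β-galactosidase reporter T. cruzi; Input: 5,000 host fibroblasts per well; Medium: DMEM, 2% fetal bovine serum; Compound: 50 nL DMSO compound solution per well; Schedule: 3 h host attachment, then at least 90 h co-culture; Detection: luminescent β-galactosidase signal after 60 min lysis.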
Starred values were filed as active, the others as inactive; u = inconclusive; x = not tested or not shown; ! = a repeat was not active.

SMILES	WT yeast gro inh	Beta apoptosis	Efflux pump mplx	Mot1-301 SUMO	CSC inhib	T cruzi repl
CCC(C(=O)O)N1C(=O)/C(=C/C(C)=C/c2ccccc2)SC1=S (stereo not given)	x	-3	0	-9	21	-9
CCC1=NN(C(=O)CCc2ccc3c(c2)OCO3)C(O)(C(F)(F)F)C1 (stereo not given)	-2	1	0	33	-1	-5
O=C(Cn1c(-c2ccccc2)c[n+]2ccsc12)c1ccccc1	-4	15	0	-11	-5	69*
NC(=O)CSc1nnnn1-c1ccccc1Cl	-13	-4	0	30	-11	-7
C/C(=N\Nc1nc2ccccc2s1)c1ccc(Br)s1	94*	90*	0	25	84*	12
CCN1CCN(CCOc2ccc(Cl)cc2)CC1	-2	-1	0	289	-4	67*
O=C1CN(c2nc(-c3cccnc3)nc3scc(-c4ccccc4)c23)CCN1	3	8	0	-18	-25	63*
Cc1ccc(-n2ncc3c(=O)n(CC#N)cnc32)cc1C	-4	-6	0	-4	-8	0
O=C(CCN1CCN(c2ccccc2F)CC1)c1ccc(Br)cc1	-10	-12	0	6	x	-5
COc1ccc2c(c1)[nH]c1c(=O)n(/N=C/C3C(C)C=C(C)CC3C)c(=O)[nH]c12 (stereo not given)	-1	53	0	108	100*	-27
O=C(Nc1cccc(NC(=O)c2cccs2)c1)c1ccc([N+](=O)[O-])o1	x	12	0	-29	u	68*
CC(=O)c1cccc(Nc2nc(-c3ccccc3)cs2)c1	17	-3	0	4	10	11
Cc1nn(CCCC(=O)NC2CCC(C)CC2)c(=O)c2nn(-c3ccccc3)c(C)c12 (stereo not given)	x	0	0	-7	-3	9
O=C1CSC(=NC2CCCCC2)N1	84*	-16	0	-45	1	-7
O=C(N/N=C/c1cccc(O)c1)c1ccc(COc2ccccc2Br)cc1	80*	-4	-4	-7	87*	-2
COc1ccccc1Nc1nc(N)nc(-c2oc3ccccc3c2C)n1	-2	0	0	102	-16	7
C#CCOCCOCCOCCNc1nc(N2CCN(C(=O)CCCCCCCCCCNC(=O)[C@H]([C@@H](C)CC)n3cc(CCCCN=C(N)N)nn3)CC2)nc(N2CCN(C(=O)CCCCCCCCCCNC(=O)[C@H](CO)n3cc(CCCCCN)nn3)CC2)n1	x	108*	2	-14	18	x
COc1ccccc1CNc1ncnc2sccc12	x	97*	0	-11	10	-22
O=C(NC(=S)Nc1cc(-c2nc3ccccc3[nH]2)ccc1Cl)c1ccc2c(c1)OCO2	43	89*	4	-28	94*	42
COc1ccc(CNC(=O)C2(CC(=O)NC(C)(C)C)CCCC2)cc1	x	-1	0	-2	-3	8
COC(=O)c1ccc(C2N=C(c3cccs3)CC(c3ccccc3O)N2)cc1 (stereo not given)	62*	21	0	0	56	3
COc1ccc(OCCCC(=O)Nc2nc(-c3ccccn3)cs2)cc1	54	6	0	-8	20	62*
Cc1ccc(-n2cnn(-c3ccc([N+](=O)[O-])cc3[N+](=O)[O-])c2=O)cc1	x	-2	0	7	9	57*
Cc1cnc(C(=O)OCC(=O)Nc2ccccc2[N+](=O)[O-])cn1	x	4	0	-7	2	x
CN(C)c1ccc(C(=O)NC2(N3CCC3=O)CCCC2)cc1	-12	-1	0	-8	0	-1
SMILES	WT yeast gro inh	Beta apoptosis	Efflux pump mplx	Mot1-301 SUMO	CSC inhib	T cruzi repl
O=C(NNC(=S)NC(=O)c1ccccc1Cl)c1cccc([N+](=O)[O-])c1	x	3	0	-10	0	-3
CCN(c1ccccc1)S(=O)(=O)c1cccc(C(=O)OCC(=O)Nc2ccc(NC(C)=O)cc2)c1	x	-5	-1	19	-4	x
CO/N=C/NC(=O)NOCc1ncc(C(F)(F)F)cc1Cl	-21	-3	0	6	5	-17
O=C(/C=C/c1ccccc1)Nc1nc(-c2ccncc2)cs1	31	-5	0	11	34	66*
C[C@H](CCC(=O)O)[C@H]1CC[C@H]2[C@@H]3CC[C@@H]4C[C@H](O)CC[C@]4(C)[C@H]3C[C@H](O)[C@]12C	x	0	0	422*	-2	-7
Cc1[nH]n(-c2ccccc2)c(=O)c1C(=O)c1ccccc1	x	-5	0	12	-1	-10
CC(C)(CN1CCN(C(c2ccccc2)c2ccccc2)CC1)NS(=O)(=O)c1ccccc1	x	15	0	2	98*	62*
